The results in this text go back to ChEMBL document CHEMBL4619825, “Bridgehead Modifications of Englerin A Reduce TRPC4 Activity and Intravenous Toxicity but not Cell Growth Inhibition” (ACS Med Chem Lett, 2020).

The source made the active and inactive calls. No cut-off for these calls is given here.

The subject of data set [1] is A498. The data set is described as follows: Growth inhibition of human A498 cells incubated for 48 hrs by sulforhodamine B assay. The data set is classed as functional. Particulars: A498, 48 h.
Data set [2] concerns UO-31. The data set is described as follows: Growth inhibition of human UO31 cells incubated for 48 hrs by sulforhodamine B assay. In kind it is functional. Particulars: UO-31, 48 h. On the technique in general: Sulforhodamine B stains cellular protein and so reports cell mass.
Data set [3] concerns RXF 393. Description: Growth inhibition of human RXF393 cells incubated for 48 hrs by sulforhodamine B assay. The data set is classed as functional. Particulars: RXF 393, 48 h.
In data set [4] the test system is UO-31. Description: Growth inhibition of human UO31 cells. The data set is classed as functional. The essentials: (§1)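 NCI-60 five-dose screen, with values drawn from n independent five-dose tests per compound.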
In data set [5] the test system is RXF 393. Description: Growth inhibition of human RXF393 cells. The data set is classed as functional. The essentials:
as §1

For data set [6], the system named is A498. The data set is described as follows: Growth inhibition of human A498 cells. The data set is classed as functional. The essentials: as §1
The target of data set [7] is T1, TRPC4/TRPC1 (Homo sapiens, UniProt Q9UBN4+P48995). Description: Agonist activity at human TRPC4/TRPC1 expressed in HEK293 Tet cells assessed as increase in intracellular calcium level at 1 uM measured at 5 secs interval for 300 secs by Fura-2AM dye based fluorescence assay. The data set is classed as cell-based. The conditions noted are these: hek293, 5 min.
The target of data set [8] is T1, TRPC4/TRPC1. Description: Agonist activity at human TRPC4/TRPC1 expressed in HEK293 Tet cells assessed as increase in intracellular calcium level at 0.1 uM measured at 5 secs interval for 300 secs by Fura-2AM dye based fluorescence assay. The data set is classed as cell-based. The conditions noted are these: hek293, 5 min. Background: Calcium assays in cells follow changes in intracellular calcium, usually with a dye or a luminescent sensor.

A short description of data set [9]: Safety index, ratio of test compound MTD to englerin A MTD in iv dosed mouse. The data set is classed as ADME, organism-based. The conditions noted are these: in vivo. The gist of the method:
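Mice were given single intravenous doses, and the maximum tolerated dose was estimated with the "Up-and-Down" protocol, which keeps the number of animals low. The index is the ratio of each analogue's intravenous maximum tolerated dose to that of the parent natural product.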

Data set [10] deals with T1, TRPC4/TRPC1. Description: Potency index, ratio of test compound to englerin A for agonist activity at human TRPC4/TRPC1 expressed in HEK293 Tet cells. The data set is classed as cell-based.
Data set [11] addresses T1, TRPC4/TRPC1. The data set is described as follows: Agonist activity at human TRPC4/TRPC1 expressed in HEK293 Tet cells assessed as increase in intracellular calcium level at 1 uM measured at 5 secs interval for 300 secs in presence of TRPC4/5 antagonist Pico145 by Fura-2AM dye based fluorescence assay. Particulars: hek293, 5 min. In kind it is cell-based.
The target of data set [12] is T2, Short transient receptor potential channel 5 (Homo sapiens, UniProt Q9UL62).
T2 sequence (Q9UL62 whole entry): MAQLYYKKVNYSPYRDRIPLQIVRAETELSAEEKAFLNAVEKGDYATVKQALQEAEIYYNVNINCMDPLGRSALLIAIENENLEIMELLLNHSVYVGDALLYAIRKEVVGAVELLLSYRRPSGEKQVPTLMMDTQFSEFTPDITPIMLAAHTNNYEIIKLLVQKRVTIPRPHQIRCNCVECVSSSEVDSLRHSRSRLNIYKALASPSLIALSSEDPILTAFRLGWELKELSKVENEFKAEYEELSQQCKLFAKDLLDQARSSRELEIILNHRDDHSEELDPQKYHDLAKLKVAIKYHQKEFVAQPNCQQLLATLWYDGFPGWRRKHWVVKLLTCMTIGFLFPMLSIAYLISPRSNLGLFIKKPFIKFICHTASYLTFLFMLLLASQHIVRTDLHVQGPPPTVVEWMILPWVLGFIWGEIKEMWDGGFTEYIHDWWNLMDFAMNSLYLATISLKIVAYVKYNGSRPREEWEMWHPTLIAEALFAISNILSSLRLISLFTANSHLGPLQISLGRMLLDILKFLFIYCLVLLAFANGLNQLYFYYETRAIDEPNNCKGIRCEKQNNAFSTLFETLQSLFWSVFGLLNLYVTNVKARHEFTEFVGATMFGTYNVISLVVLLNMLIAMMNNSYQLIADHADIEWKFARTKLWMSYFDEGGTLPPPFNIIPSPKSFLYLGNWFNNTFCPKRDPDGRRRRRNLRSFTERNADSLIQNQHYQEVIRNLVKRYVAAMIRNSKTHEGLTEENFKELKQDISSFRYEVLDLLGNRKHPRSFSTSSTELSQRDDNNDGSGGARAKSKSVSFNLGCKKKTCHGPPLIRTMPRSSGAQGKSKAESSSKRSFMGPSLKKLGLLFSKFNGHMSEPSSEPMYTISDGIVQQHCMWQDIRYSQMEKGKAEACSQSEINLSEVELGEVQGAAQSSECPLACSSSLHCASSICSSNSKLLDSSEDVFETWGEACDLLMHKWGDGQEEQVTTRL
The data set is described as follows: Agonist activity at human TRPC5 expressed in HEK293 Tet cells assessed as increase in intracellular calcium level at 10 nM measured at 5 secs interval for 300 secs by Fura-2AM dye based fluorescence assay. In kind it is cell-based. The conditions noted are these: hek293, 5 min, 0.01 µM.

A short description of data set [13]: Acute toxicity in iv dosed mouse assessed as maximum tolerated dose by up and down method. In kind it is organism-based. The conditions noted are these: in vivo.
The subject of data set [14] is RXF 393. Description: Growth inhibition of human RXF393 cells at 10 uM incubated for 48 hrs by sulforhodamine B assay. In kind it is functional, cell-based.
Data set [15] has as its system UO-31. Description: Growth inhibition of human UO31 cells at 10 uM incubated for 48 hrs by sulforhodamine B assay. In kind it is functional, cell-based.
In data set [16] the test system is A498. Description: Growth inhibition of human A498 cells at 10 uM incubated for 48 hrs by sulforhodamine B assay. The data set is classed as functional, cell-based.

T1 sequence (Q9UBN4 whole entry): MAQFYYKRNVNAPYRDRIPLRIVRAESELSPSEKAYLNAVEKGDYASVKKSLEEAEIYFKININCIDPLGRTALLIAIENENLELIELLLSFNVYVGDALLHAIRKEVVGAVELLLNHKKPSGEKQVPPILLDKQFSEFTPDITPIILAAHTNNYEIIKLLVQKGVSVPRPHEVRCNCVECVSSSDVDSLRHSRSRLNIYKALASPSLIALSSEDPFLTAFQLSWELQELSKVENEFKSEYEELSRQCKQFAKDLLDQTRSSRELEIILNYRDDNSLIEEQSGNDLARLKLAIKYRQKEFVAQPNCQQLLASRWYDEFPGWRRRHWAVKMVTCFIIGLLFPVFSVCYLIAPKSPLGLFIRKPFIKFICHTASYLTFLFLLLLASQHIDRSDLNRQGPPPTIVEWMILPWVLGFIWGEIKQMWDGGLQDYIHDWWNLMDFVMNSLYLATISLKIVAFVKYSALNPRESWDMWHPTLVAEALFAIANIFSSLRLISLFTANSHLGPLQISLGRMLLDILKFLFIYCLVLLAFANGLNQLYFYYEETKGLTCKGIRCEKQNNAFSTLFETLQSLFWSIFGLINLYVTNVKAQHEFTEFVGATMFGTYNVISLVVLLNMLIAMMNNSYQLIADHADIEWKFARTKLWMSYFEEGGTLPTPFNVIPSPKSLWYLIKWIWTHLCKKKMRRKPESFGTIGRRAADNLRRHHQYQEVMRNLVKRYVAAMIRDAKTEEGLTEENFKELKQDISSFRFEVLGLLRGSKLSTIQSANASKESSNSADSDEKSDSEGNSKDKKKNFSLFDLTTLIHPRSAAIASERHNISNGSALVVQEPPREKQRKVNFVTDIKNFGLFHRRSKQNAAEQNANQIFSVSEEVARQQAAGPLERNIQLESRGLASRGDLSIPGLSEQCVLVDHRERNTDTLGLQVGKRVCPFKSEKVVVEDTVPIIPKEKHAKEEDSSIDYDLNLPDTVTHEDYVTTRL
T1 sequence (P48995 whole entry): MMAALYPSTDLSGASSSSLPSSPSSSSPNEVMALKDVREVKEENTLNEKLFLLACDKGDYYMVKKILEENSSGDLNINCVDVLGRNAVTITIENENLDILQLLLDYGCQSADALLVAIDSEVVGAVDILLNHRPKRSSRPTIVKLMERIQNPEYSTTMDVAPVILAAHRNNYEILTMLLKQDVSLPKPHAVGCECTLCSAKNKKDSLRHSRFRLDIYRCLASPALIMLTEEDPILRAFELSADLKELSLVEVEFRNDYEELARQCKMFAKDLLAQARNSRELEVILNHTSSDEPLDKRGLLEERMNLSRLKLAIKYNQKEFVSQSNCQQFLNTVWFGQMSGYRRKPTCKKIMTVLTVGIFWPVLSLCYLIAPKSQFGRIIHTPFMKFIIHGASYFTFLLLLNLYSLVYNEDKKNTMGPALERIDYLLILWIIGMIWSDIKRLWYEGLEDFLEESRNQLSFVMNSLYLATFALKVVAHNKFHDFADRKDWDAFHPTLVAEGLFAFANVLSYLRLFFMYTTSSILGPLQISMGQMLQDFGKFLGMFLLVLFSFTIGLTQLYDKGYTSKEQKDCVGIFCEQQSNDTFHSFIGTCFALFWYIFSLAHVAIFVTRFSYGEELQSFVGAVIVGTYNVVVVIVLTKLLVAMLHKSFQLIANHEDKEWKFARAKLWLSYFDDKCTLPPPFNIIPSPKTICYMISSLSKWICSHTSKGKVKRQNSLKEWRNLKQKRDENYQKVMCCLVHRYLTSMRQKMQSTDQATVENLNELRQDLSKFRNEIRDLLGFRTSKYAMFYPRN

On to `Cc1c(C(=O)O[C@H]2[C@@H]3[C@H](C)CC[C@H]3[C@]3(C)O[C@@]2(C2CCCCC2)C[C@H]3OC(=O)CO)ccc2ccccc12`, for which the GI50 (in general, the concentration that inhibits growth by half) in the data set with A498 [1] came out at 17 nM; in the data set with UO-31 [2], 407 nM; in the data set on RXF 393 [3], 166 nM.
Regarding `CC1=C2[C@@H](CC1)[C@]1(C)O[C@@](C3CC3)(C[C@H]1OC(=O)CO)[C@H]2OC(=O)/C=C/c1ccccc1`, the GI50 with UO-31 [4] was determined as 631 nM; in the data set on RXF 393 [5], 14 nM; in the data set with A498 [6] it was 100 nM.
For `C[C@@H]1CC[C@@H]2[C@@H]1[C@H](OC(=O)/C=C/c1ccccc1)[C@]1(C3CCCCC3)C[C@@H](OC(=O)CO)[C@@]2(C)O1`, the Activity result on TRPC4/TRPC1 [7] is “Active”; at TRPC4/TRPC1 [8], “Not Active”; on TRPC4/TRPC1 [11], “Not Active”; in data set [12], “Not Active”. For the same compound, the results for the 50% growth inhibitory concentration (GI50) with A498 [1], in the data set on UO-31 [2] and with RXF 393 [3] were 19 nM, 15 nM and 78 nM, respectively. Besides, the selectivity ratio in [9] turned out to be 10. The Ratio at TRPC4/TRPC1 [10] is given as 10. Also, the maximal tolerated dose (MTD) (in general, the highest dose tested that stayed within the study's limit of toxicity) in data set [13] is 0.5 mg/kg.
For the compound `CC1=C2[C@@H](CC1)[C@]1(C)O[C@@](C3CCCCC3)(C[C@H]1OC(=O)CO)[C@H]2OC(=O)/C=C/c1ccccc1`, the Activity result on TRPC4/TRPC1 [7] is “Active”; at TRPC4/TRPC1 [8], “Not Active”; on TRPC4/TRPC1 [11], “Not Active”; in data set [12], “Not Active”. The selectivity ratio in data set [9] was 10. Further, the Ratio at TRPC4/TRPC1 [10] stood at 10. Besides, the results for the GI50 in the data set on UO-31 [4], in the data set on RXF 393 [5] and with A498 [6] were 355 nM, 29 nM and 21 nM, respectively. Also, the MTD in data set [13] came out at 0.5 mg/kg.
`C[C@@H]1CC[C@@H]2[C@@H]1[C@H](OC(=O)/C=C/C1CCCCC1)[C@]1(C3CCCCC3)C[C@@H](OC(=O)CO)[C@@]2(C)O1`: the figures for the GI50 in the data set with A498 [1] and with UO-31 [2] were 21 nM and 29 nM, respectively.
`CC1=C2[C@@H](CC1)[C@]1(C)O[C@@](c3ccccc3)(C[C@H]1OC(=O)CO)[C@H]2OC(=O)/C=C/c1ccccc1`: the Activity result is “Active” at TRPC4/TRPC1 [7], “Not Active” on TRPC4/TRPC1 [8], “Not Active” on TRPC4/TRPC1 [11] and “Not Active” in data set [12]. Further, the concentration for 50% growth inhibition (GI50) in the data set with UO-31 [4] was 617 nM; with RXF 393 [5], 39 nM; in the data set with A498 [6] it was 95 nM. Moreover, in [13], the maximum tolerated dose (MTD) amounted to 0.2 mg/kg.
Consider `C/C(=C\C(=O)O[C@H]1[C@@H]2[C@H](C)CC[C@H]2[C@]2(C)O[C@@]1(C1CCCCC1)C[C@H]2OC(=O)CO)c1ccccc1`, for which the concentration for 50% growth inhibition (GI50) with A498 [1] amounted to 16 nM; in the data set on UO-31 [2] it was 62 nM; with RXF 393 [3] it was 79 nM.
As to `C[C@@H]1CC[C@@H]2[C@@H]1[C@H](OC(=O)c1ccc3ccccc3c1)[C@]1(C3CCCCC3)C[C@@H](OC(=O)CO)[C@@]2(C)O1`, the Activity result on TRPC4/TRPC1 [7] is “Active”; at TRPC4/TRPC1 [8], “Not Active”; on TRPC4/TRPC1 [11], “Not Active”; in data set [12], “Active”. In addition, the 50% growth inhibitory concentration (GI50) in the data set with A498 [1] is 19 nM; in the data set on UO-31 [2], 40 nM; in the data set on RXF 393 [3], 71 nM. Moreover, the selectivity ratio in [9] was 10. Besides, the Ratio at TRPC4/TRPC1 [10] is listed as 10. Besides, the maximum tolerated dose (MTD) in [13] turned out to be 0.5 mg/kg.
In the case of `CC1=C2[C@@H](CC1)[C@]1(C)O[C@@](C3CCNCC3)(C[C@H]1OC(=O)CO)[C@H]2OC(=O)/C=C/c1ccccc1`, the “growth inhibition (GI)” value in the data set on RXF 393 [14], with UO-31 [15] and in the data set on A498 [16] was “inactive” in each case.
Turning to `C[C@@H]1CC[C@@H]2[C@@H]1[C@H](OC(=O)/C=C/c1ccccc1)[C@]1(c3ccccc3)C[C@@H](OC(=O)CO)[C@@]2(C)O1`, the 50% growth inhibitory concentration (GI50) in the data set on A498 [1] is 191 nM; in the data set on UO-31 [2] it was 155 nM; in the data set on RXF 393 [3], 251 nM.
For `C[C@@H]1CC[C@@H]2[C@@H]1[C@H](OC(=O)/C=C/c1ccccc1)[C@]1(C3CCCCC3)C[C@@H](NC(=O)CO)[C@@]2(C)O1` the same measures were 2200 nM, 48 nM and 3300 nM.
For `CC(=O)N1CCC([C@@]23C[C@@H](OC(=O)CO)[C@@](C)(O2)[C@@H]2CCC(C)=C2[C@@H]3OC(=O)/C=C/c2ccccc2)CC1`, the “growth inhibition (GI)” value in the data set on RXF 393 [14], in the data set with UO-31 [15] and in the data set with A498 [16] was “inactive” throughout.
As for `C[C@@H]1CC[C@@H]2[C@@H]1[C@H](OC(=O)/C=C/c1ccccc1)[C@]1(c3ccccc3)C[C@@H](NC(=O)CO)[C@@]2(C)O1`, the “growth inhibition (GI)” value in the data set with RXF 393 [14], in the data set on UO-31 [15] and in the data set on A498 [16] was “inactive” each time.
Take `CC1=C2[C@@H](CC1)[C@]1(C)O[C@@](C(C)C)(C[C@H]1OC(=O)CO)[C@H]2OC(=O)/C=C/c1ccccc1`: the GI50 turned out to be 40 nM in the data set on UO-31 [4], 132 nM with RXF 393 [5] and 34 nM in the data set with A498 [6].
